High-throughput results deposited in PubChem BioAssay by Sanford-Burnham Center for Chemical Genomics.
Hits are enriched below; roughly 1.5% of the tested compounds scored in any of these assays.
CXCR6 inh – CXCR6 receptor inhibitors, primary screen, cell-based, beta-arrestin, luminescence, CHO-K1 PathHunter, 1536-well. inhibition, % at 20 µM. 0.36% of 360,000 active. AID 602244, 2012; in the data active = inhibition above about 34%, passing the limit was not always enough;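 also: antagonist mode with CXCL16 agonist at 10 nM final; 0% = 10 nM CXCL16 with DMSO and 100% = unstimulated wells without agonist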
Target sequence (O00574 whole entry, looked up): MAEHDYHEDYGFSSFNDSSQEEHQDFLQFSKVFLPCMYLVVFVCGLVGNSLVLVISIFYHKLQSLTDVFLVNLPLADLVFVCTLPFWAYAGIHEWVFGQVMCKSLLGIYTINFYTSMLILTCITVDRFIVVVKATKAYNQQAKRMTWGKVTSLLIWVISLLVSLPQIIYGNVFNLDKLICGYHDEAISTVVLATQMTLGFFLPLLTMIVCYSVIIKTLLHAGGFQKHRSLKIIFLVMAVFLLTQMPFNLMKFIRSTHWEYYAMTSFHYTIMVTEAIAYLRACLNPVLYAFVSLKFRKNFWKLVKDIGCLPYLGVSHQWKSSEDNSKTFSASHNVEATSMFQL
EBI2 antag – EBI2 receptor antagonists, beta-arrestin recruitment, primary screen, cell-based, luminescence, 7a,25-OHC stimulation, uHTS; inhibition, % at 5 µM; 0.81% of 360,000 active; 7a,25-OHC stimulated; AID 651636, 2012; in the data active = inhibition above about 38%;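 also: enzyme fragment complementation signal reports receptor beta-arrestin coupling in cells; 0% = agonist plus DMSO wells and 100% = wells without agonist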
CCR6 antag – CCR6 receptor antagonists, primary screen, cell-based, CHO-K1, luminescence, beta-arrestin, uHTS; CHO-K1 CCR6 PathHunter beta-arrestin, CCL20-stimulated; AID 493098, 2011; 0.49% of 340,000 active; inhibition, % at 20 µM; C-C chemokine receptor type 6 (Homo sapiens), P51684;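 active = compounds whose inhibition of the agonist-driven luminescence signal at 20 µM reaches about 50%, limit read from the data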;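 also: cells stimulated with CCL20 at 14 nM final; plate controls were DMSO with CCL20 for no effect and DMSO without agonist for full effect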
APJ agonist – agonists of human apelin receptor APJ, primary screen, CHO-K1 cells, PathHunter beta-arrestin, luminescence | activation, % at 20 µM | P35414 | 0.11% of 330,000 active | AID 2520, 2010 | 0% DMSO wells, 100% apelin;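 active = activation more than six SD over the plate average, tested at 20 µM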;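 also: 0% = DMSO alone and 100% = apelin-13 at 10 nM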
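Incubation: overnight seeding, 90 min compound at 25 °C, 1 h detection; test system: PathHunter CHO-K1 APJ (AGTRL-1) beta-arrestin reporter cells; amount: 1000 cells/well; doses: one dose, 20 µM compound, 1% DMSO; measured by: beta-gal luminescence; measure: agonist-driven arrestin binding to APJ; benchmarks: negative DMSO alone, positive Apelin-13 at 10 nM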
APJ antag – antagonists of human apelin receptor APJ, primary screen, CHO-K1 cells, beta-arrestin complementation, luminescence; inhibition, % at 20 µM; AID 2521, 2010; P35414; 0.32% of 330,000 active;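 active = inhibition above about 40% at 20 µM, limit read from the data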;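 also: cells challenged with 10 nM apelin-13 agonist together with compound; plate controls were apelin-13 plus DMSO wells for no effect and DMSO wells lacking apelin-13 for full effect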
Numbers without * were called inactive.

What do the screens show for `CCOc1cc(N2CCOCC2)c(OCC)cc1NS(=O)(=O)c1cc(NC(C)=O)ccc1OC`?
CXCR6 inh: -18; EBI2 antag: -13; CCR6 antag: -6; APJ agonist: 4; APJ antag: -28

How did Cc1c(C(=O)Nc2nccs2)sc2nc(-c3cccs3)cc(C(F)(F)F)c12 do in these assays?
CXCR6 inh: 33; EBI2 antag: -13; CCR6 antag: 53*; APJ agonist: -6; APJ antag: 29

How did CC(=O)NC1CC2CCCC(C1)N2C(=O)Nc1ccc(Cl)cc1 (stereo not drawn) do in these assays?
CXCR6 inh: -6; EBI2 antag: -5

How did CCOC(=O)N1CCN(C(=O)c2ccc(Cn3c(=S)[nH]c4cc(OCC)c(OCC)cc4c3=O)cc2)CC1 do in these assays?
CXCR6 inh: -8; EBI2 antag: -34; CCR6 antag: -29; APJ agonist: 27*; APJ antag: -4

Results for CC(CCC(C)C(C)(C)C)[C@@H]1CC[C@H]2C3C[C@H](OS(O)(=S)=S)[C@H]4C[C@H](OS(O)(=S)=S)[C@@H](OS(O)(=S)=S)C[C@]4(C)[C@H]3CC[C@]12C (stereo partly drawn) (tested in a mixture with another compound) ?
CXCR6 inh: 20; EBI2 antag: -12; CCR6 antag: 57*; APJ agonist: 6; APJ antag: 10

How did COc1ccc(-c2cc(C(=O)N3CCN(c4ccccc4)CC3)no2)cc1 do in these assays?
CXCR6 inh: 0; EBI2 antag: 33; CCR6 antag: 7; APJ agonist: 0; APJ antag: -3

What do the screens show for `COc1ccc(N2C(=O)CC(Sc3nnc(-c4ccccc4)o3)C2=O)cc1` (stereo not drawn)?
CXCR6 inh: 30; EBI2 antag: 6; APJ agonist: 1; APJ antag: 4

What do the screens show for `O=C(/C=C/c1cccs1)c1ccc(N2CCOCC2)cc1`?
CXCR6 inh: 1; EBI2 antag: 45*; CCR6 antag: 7; APJ agonist: -3; APJ antag: 14

How did Cc1ccc(NC(=O)c2ccc([N+](=O)[O-])o2)c(C)c1 do in these assays?
CXCR6 inh: -28; EBI2 antag: -4; CCR6 antag: -16; APJ agonist: 1; APJ antag: -56

How did O=C1NC[C@@H](c2ccccc2)OC(=O)[C@@H](Cc2ccc(F)cc2)CC/C=C/C[C@@H]1CC(=O)N(CCO)Cc1ccccc1 do in these assays?
CXCR6 inh: 56*; EBI2 antag: 21; CCR6 antag: 50

What do the screens show for `CCN(CC)c1ccc(/C=C(\C#N)C(N)=S)cc1`?
CXCR6 inh: 35; EBI2 antag: 16; CCR6 antag: 52*; APJ agonist: 2; APJ antag: -33

How did O=C(NC(=C(Cl)Cl)S(=O)(=O)c1ccc(Cl)cc1)c1ccccc1 do in these assays?
CXCR6 inh: -26; EBI2 antag: -1; CCR6 antag: 2; APJ agonist: 0; APJ antag: -13

How did O=C(Oc1ccccc1/C=C\C(=O)c1cc2ccccc2o1)c1ccccc1 do in these assays?
CXCR6 inh: 19; EBI2 antag: 48*; CCR6 antag: 37; APJ agonist: -1; APJ antag: -22

How did CC1CCN(C(=O)COC(=O)c2cccc(S(=O)(=O)N3CCOCC3)c2)CC1 do in these assays?
CXCR6 inh: -12; EBI2 antag: 8

Results for CC(=O)N1CCC(C(=O)c2ccc(Cl)cc2)CC1 ?
CXCR6 inh: -5; EBI2 antag: 1; CCR6 antag: -4; APJ agonist: -8; APJ antag: -4

How did CC(C)C[C@H]1CN(CCCC[C@H]2CNC(=O)C(=O)N2CC2CCCCC2)C(=O)C(=O)N1CCc1ccc(O)cc1 do in these assays?
CXCR6 inh: 8; EBI2 antag: 2

Results for COc1ccc(CNC(=S)NC(C)CCc2ccccc2)cc1 (stereo not drawn) ?
CXCR6 inh: 7; EBI2 antag: -2; CCR6 antag: 3; APJ agonist: -4; APJ antag: 5

What do the screens show for `CCOC(=O)/C=C/C(=O)Nc1cccc([N+](=O)[O-])c1`?
CXCR6 inh: 85*; EBI2 antag: -3; APJ agonist: -2; APJ antag: 7

What do the screens show for `O=C(/C=C/c1ccccn1)c1cc(Br)ccc1O`?
CXCR6 inh: 5; EBI2 antag: 11; CCR6 antag: 59*; APJ agonist: 0; APJ antag: -5

Results for COc1cc(/C=C2/C(=O)NN(c3cccc(Cl)c3)C2=O)cc(OC)c1O ?
CXCR6 inh: 39; EBI2 antag: 6; CCR6 antag: 52*; APJ agonist: -8; APJ antag: 34

How did OCC[C@H]1C[C@H](O)[C@@H](O)[C@]2(Cc3ccccc3CCO2)O1 do in these assays?
CXCR6 inh: 4; EBI2 antag: -18; CCR6 antag: -2; APJ agonist: -5; APJ antag: -1

What do the screens show for `COc1ccc(Cl)cc1NC(=O)C1CSC(c2ccncc2)=N1` (stereo not drawn)?
CXCR6 inh: 5; EBI2 antag: -3; CCR6 antag: 28; APJ agonist: -6; APJ antag: 14

Results for N#Cc1ccc(OCC(=O)N2CCN(c3ccc(C(F)(F)F)cn3)CC2)cc1 ?
CXCR6 inh: -14; EBI2 antag: 59*; CCR6 antag: -7; APJ agonist: 1; APJ antag: -5

Results for Cc1cc(NC(=O)Nc2ccccc2F)ccc1Br ?
CXCR6 inh: -15; EBI2 antag: -5; CCR6 antag: 4; APJ agonist: 2; APJ antag: 15

Results for Cc1cccc(CS(=O)(=O)c2nnc([C@H](Cc3ccccc3)NC(=O)OC(C)(C)C)o2)c1 ?
CXCR6 inh: 61*; EBI2 antag: 20; CCR6 antag: 91*; APJ agonist: 0; APJ antag: 14

What do the screens show for `Cc1cc(N2CCOCC2)ccc1/C=C\[N+](=O)[O-]`?
CXCR6 inh: 32; EBI2 antag: 17; CCR6 antag: 56*; APJ agonist: 6; APJ antag: 24

How did COc1ccc(CCNC(=O)c2ccc(-c3ccc([N+](=O)[O-])cc3)o2)cc1OC do in these assays?
CXCR6 inh: -5; EBI2 antag: 2; CCR6 antag: -11

What do the screens show for `Cc1ccccc1-c1ccc(Nc2ccc(N3CCOCC3)cc2)nn1`?
CXCR6 inh: 3; EBI2 antag: 71*; CCR6 antag: -12; APJ agonist: 2; APJ antag: 4

Results for Cn1c2ccccc2c2ccc3c(c21)C(=O)C=CC3=O ?
CXCR6 inh: 70*; EBI2 antag: -36; CCR6 antag: 109*

Results for Cn1cnc([N+](=O)[O-])c1S(=O)(=O)Oc1ccc(Cl)cc1 ?
CXCR6 inh: 52*; EBI2 antag: 14; CCR6 antag: 60*

How did COC(=O)C[C@H]1C=C[C@H](NC(=O)c2ccccn2)[C@@H](CO)O1 do in these assays?
EBI2 antag: 2

How did Cc1cc(C(=O)N/N=C/c2cc(Cl)cc([N+](=O)[O-])c2O)c2ccccc2n1 do in these assays?
CXCR6 inh: 23; EBI2 antag: 54*; CCR6 antag: 35; APJ agonist: -6; APJ antag: 12

Results for O=C(c1ccc(Cl)cc1)N1CCN(c2ccnc3cc(Cl)ccc23)CC1 ?
CXCR6 inh: -15; EBI2 antag: 51*; CCR6 antag: 8

What do the screens show for `CC(NC(=O)COC(=O)/C=C/c1cccc(F)c1)c1ccccc1` (stereo not drawn)?
CXCR6 inh: -7; EBI2 antag: 17; CCR6 antag: 0; APJ agonist: -3; APJ antag: 5
